Data published in ChEMBL document CHEMBL2029271, “Design and synthesis of cannabinoid receptor 1 antagonists for peripheral selectivity” (J Med Chem, 2012).

How the values were obtained:
[1] = Metabolic stability in human hepatic S9 fraction assessed as compound remaining at 10 uM after 120 mins; format: ADME, Liver; conditions: s9, 2 h
In short: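 Human hepatic S9 (1 mg/ml) with 10 μM final compound in 50 mM potassium phosphate pH 7.4, 3 mM MgCl2, NADPH regenerating system (NADP 1 mM, glucose-6-phosphate 5 mM, G6PDH 1 unit/ml). Triplicates sampled at 0, 15, 30, 60, 120 min; stopped with 3 volumes acetonitrile; LC-MS/MS (MRM) against matrix standard curves; % parent remaining at 120 min.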

[2] = tested on: Plasma; assay: Metabolic stability in human plasma assessed as compound remaining at 10 uM preincubated for 5 mins measured after 60 mins; format: ADME, cell-free; conditions: 1 h
In short: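 Human plasma, 1 ml per sample at 37°C, 5 min pre-incubation, then compound at 10 μM final, sampled at 0, 30 and 60 min. Reactions stopped with acetonitrile; LC-MS/MS (MRM) quantitation with standards in blank matrix; % parent remaining at 60 min.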

[3] = target: T1, Cannabinoid receptor 1 (Homo sapiens, UniProt P21554); assay: biochemical; format: cell-based, CHO-K1
T1 sequence (P21554 whole entry): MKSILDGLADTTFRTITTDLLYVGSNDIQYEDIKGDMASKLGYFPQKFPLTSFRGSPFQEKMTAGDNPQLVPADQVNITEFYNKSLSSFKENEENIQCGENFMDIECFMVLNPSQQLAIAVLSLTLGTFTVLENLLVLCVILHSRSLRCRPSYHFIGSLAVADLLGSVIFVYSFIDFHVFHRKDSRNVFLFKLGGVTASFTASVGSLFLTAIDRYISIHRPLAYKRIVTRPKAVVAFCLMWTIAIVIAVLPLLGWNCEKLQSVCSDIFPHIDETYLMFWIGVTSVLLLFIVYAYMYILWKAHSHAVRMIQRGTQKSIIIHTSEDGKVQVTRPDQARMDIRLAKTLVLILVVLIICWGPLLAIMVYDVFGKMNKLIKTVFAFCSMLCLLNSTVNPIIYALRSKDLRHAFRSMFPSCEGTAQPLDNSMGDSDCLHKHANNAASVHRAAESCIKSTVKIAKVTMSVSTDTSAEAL

[4] = target: Cannabinoid receptor 2 (Homo sapiens, UniProt P34972); assay: Displacement of [3H]CP55940 from CB2 receptor expressed in CHO-K1 cells; format: cell-based
Chain of Cannabinoid receptor 2 (P34972 whole entry): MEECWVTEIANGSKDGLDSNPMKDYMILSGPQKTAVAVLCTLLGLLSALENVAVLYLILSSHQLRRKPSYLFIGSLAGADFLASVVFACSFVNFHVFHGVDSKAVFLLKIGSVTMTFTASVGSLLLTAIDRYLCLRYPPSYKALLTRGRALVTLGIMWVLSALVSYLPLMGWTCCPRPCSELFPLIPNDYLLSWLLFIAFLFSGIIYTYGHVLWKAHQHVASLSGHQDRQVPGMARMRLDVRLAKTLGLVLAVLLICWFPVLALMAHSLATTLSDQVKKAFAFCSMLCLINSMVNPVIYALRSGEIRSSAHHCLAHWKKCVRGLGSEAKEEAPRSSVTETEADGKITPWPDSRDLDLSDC

[5] = species on record: Homo sapiens; assay: Selectivity ratio of Ki for CB2 receptor to Ki for human CB1 receptor
[6] = tested on: MDCK; assay: Permeability from apical to basal side of MDCK cells expressing human mdr1 gene; format: ADME, cell-based, Canis lupus familiaris; conditions: dog
In short: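 MDCK-mdr1 cells grown 4 days to confluence on Transwell-type filters in DMEM/F12 with 10% FBS and antibiotics. Compound added apically at 3.16 μM in HBSS with 25 mM D-glucose, HEPES-buffered to pH 7.4; 1 hr at 37°C. Apical and basal samples collected and analysed by LC-MS/MS (MRM).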

[7] = tested on: Plasma; assay: (§1) Plasma concentration in Sprague-Dawley rat at 10 mg/kg, po after 30 mins; format: ADME, organism-based; set-up: dose 10 mg/kg, route oral; conditions: in vivo, 0.5 h, BLD = below limit of detection
In short: (§2)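 Orally dosed male Sprague Dawley rats (7–8 weeks; 10 mg/kg in corn oil) sampled by tail vein at 30 minutes. Plasma acetonitrile-precipitated with reserpine internal standard; supernatant injected undiluted for LC-MS/MS, with standards in blank plasma.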

[8] = Plasma concentration in Sprague-Dawley rat at 10 mg/kg, po after 60 mins; format: ADME, organism-based; set-up: dose 10 mg/kg, route oral
In short: (§3)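 Male Sprague Dawley rats, 7–8 weeks old, dosed 10 mg/kg orally (corn oil) or ip (1:1:18 ethanol:cremophor:saline). Plasma collected 1 hour post-dose, acetonitrile-precipitated with reserpine internal standard, supernatant diluted in 50:50 methanol:water, quantified by LC-MS/MS against standards in blank plasma.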

[9] = Plasma concentration in Sprague-Dawley rat at 10 mg/kg, ip after 60 mins; format: ADME, organism-based; set-up: dose 10 mg/kg, route intraperitoneal; in short: as §3
[10] = tested on: Brain; assay: (§4) Drug uptake in Sprague-Dawley rat brain at 10 mg/kg, po after 60 mins; format: ADME, organism-based; set-up: dose 10 mg/kg, route oral; conditions: in vivo, 1 h, BLD = below limit of detection
In short: (§5)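 Male Sprague Dawley rats, 7–8 weeks old, given 10 mg/kg orally (corn oil) or ip (1:1:18 ethanol:cremophor:saline). Brain taken 1 hour post-dose; left lobe homogenized in 50:50 ethanol:water, protein-precipitated with acetonitrile plus reserpine internal standard, analysed by LC-MS/MS against standards in blank brain homogenate.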

[11] = Drug uptake in Sprague-Dawley rat brain at 10 mg/kg, ip after 60 mins; format: ADME, organism-based; set-up: dose 10 mg/kg, route intraperitoneal; conditions: read-out: Drug uptake; in short: as §5
[12] = tested on: Nucleic Acid; assay: Ratio of drug level in brain to plasma in Sprague-Dawley rat at 10 mg/kg, ip after 60 mins; format: ADME, organism-based; set-up: dose 10 mg/kg, route intraperitoneal; conditions: 1 h
In short: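 Male Sprague Dawley rats, 7–8 weeks, given 10 mg/kg ip in 1:1:18 ethanol:cremophor:saline; plasma and brain taken at 1 h. Plasma and left-lobe brain homogenate (50:50 ethanol:water) protein-precipitated with acetonitrile, reserpine internal standard; LC-MS/MS MRM vs standards in blank matrices; brain:plasma concentration ratio.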

[13] = target: T1, Cannabinoid receptor 1; conditions: CHO-K1
[14] = target: T1, Cannabinoid receptor 1; assay: biochemical
[15] = as §1; format: ADME, organism-based; set-up: dose 10 mg/kg, route oral; conditions: Sprague-Dawley, plasma; in short: as §2
[16] = as §4; format: ADME, organism-based; set-up: dose 10 mg/kg, route oral; conditions: Sprague-Dawley, brain, read-out: Drug uptake; in short: as §5
[17] = tested on: Nucleic Acid; assay: Ratio of drug level in brain to plasma in Sprague-Dawley rat at 10 mg/kg, po after 60 mins; format: ADME, organism-based; set-up: dose 10 mg/kg, route oral; conditions: 1 h
In short: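 Male Sprague Dawley rats, 7–8 weeks, dosed orally at 10 mg/kg in corn oil; plasma and brain collected 1 h post-dose (tail-vein blood also at 30 min). Acetonitrile precipitation with reserpine internal standard, brain left lobe homogenized in 50:50 ethanol:water; LC-MS/MS MRM with blank-matrix standards; brain:plasma concentration ratio.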
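For Ke in this document: antagonism measured as blockade of CP55940-evoked intracellular Ca2+ rise, read fluorometrically, in cells additionally carrying Galphaq16.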

Ki [3] [nM] | Ki [4] [µM] | Ratio Ki [5] | permeability [6] [%] | Ke [13] [nM] | Ki [14] [nM] | SMILES | Stability [1] [%] | Stability [2] [%] | Cp [7] | concentration at 1 h [8] [ng/mL] | concentration at 1 h [9] [ng/mL] | Drug uptake [10] | concentration at 1 h [11] [ng/mL] | BPR [12] | concentration at 0.5 h [15] [ng/mL] | concentration at 1 h [16] [ng/mL] | BPR [17]
 |  |  |  |  |  | Cc1c(C(=O)NN2CCCCC2)nn(-c2ccc(Cl)cc2Cl)c1-c1ccc(Cl)cc1 [RIMONABANT] | 47 | > 90 |  |  |  |  |  |  |  |  | 
 |  | 1600 | 8 | 0.4 | 0.4 | Cc1c(C(=O)N2CCC(C(N)=O)(c3ccccc3)CC2)nn(-c2ccc(Cl)cc2Cl)c1-c1ccc(Cl)cc1 |  |  |  |  |  |  |  |  |  |  | 
 |  |  |  |  |  | Cc1c(C(=O)NCC2CCC(CNS(N)(=O)=O)CC2)nn(-c2ccc(Cl)cc2Cl)c1-c1ccc(Cl)cc1 (stereo not given) | 62 | > 90 |  |  |  |  |  |  |  |  | 
17.5 | 2.51 | 143 | < 1 | 10.4 |  | CCOC(=O)N1CCC[C@@H](NC(=O)c2nn(-c3ccc(Cl)cc3Cl)c(-c3ccc(Cl)cc3)c2C)C1 |  |  |  |  |  |  |  |  |  |  | 
11.8 | 1.25 | 106 | < 1 | 7 |  | Cc1c(C(=O)N[C@@H]2CCCN(S(C)(=O)=O)C2)nn(-c2ccc(Cl)cc2Cl)c1-c1ccc(Cl)cc1 |  |  |  |  |  |  |  |  |  |  | 
77.9 | 10.9 | 140 | < 1 | 62 |  | Cc1c(C(=O)N[C@H]2CCCN(S(C)(=O)=O)C2)nn(-c2ccc(Cl)cc2Cl)c1-c1ccc(Cl)cc1 |  |  |  |  |  |  |  |  |  |  | 
9.2 | 3 | 326 | < 1 | 3 |  | CCOC(=O)N1CCC(NC(=O)c2nn(-c3ccc(Cl)cc3Cl)c(-c3ccc(Cl)cc3)c2C)CC1 |  |  |  |  |  |  |  |  |  |  | 
 |  |  |  |  |  | Cc1c(C(=O)NCC2CCC(CNS(C)(=O)=O)CC2)nn(-c2ccc(Cl)cc2Cl)c1-c1ccc(Cl)cc1 (stereo not given) | 37 | > 90 |  |  |  |  |  |  |  |  | 
65.5 | 5.42 | 83 | < 1 | 75 |  | CCOC(=O)N1CCC[C@H](NC(=O)c2nn(-c3ccc(Cl)cc3Cl)c(-c3ccc(Cl)cc3)c2C)C1 |  |  |  |  |  |  |  |  |  |  | 

SMILES | Ki [3] [nM] | Ki [4] [µM] | Ratio Ki [5] | permeability [6] [%] | Ke [13] [nM] | Ki [14] [nM] | Stability [1] [%] | Stability [2] [%] | Cp [7] | concentration at 1 h [8] [ng/mL] | concentration at 1 h [9] [ng/mL] | Drug uptake [10] | concentration at 1 h [11] [ng/mL] | BPR [12] | concentration at 0.5 h [15] [ng/mL] | concentration at 1 h [16] [ng/mL] | BPR [17]
Cc1c(C(=O)NC2CCN(C(=O)OC(C)(C)C)CC2)nn(-c2ccc(Cl)cc2Cl)c1-c1ccc(Cl)cc1 | 2.9 | 2.51 | 878 | < 1 | 4.7 |  | > 90 | > 90 | BLD | 13.2 | 197 | BLD | 4.2 | 0.0214 |  |  | 
Cc1c(C(=O)N2CCC(NC(=O)NCc3ccccc3)(c3ccccc3)CC2)nn(-c2ccc(Cl)cc2Cl)c1-c1ccc(Cl)cc1 | 43 | 17.1 | 398 | < 1 | 2.1 |  | 18 | 82 |  |  |  |  |  |  |  |  | 
Cc1c(C(=O)N2CCC(NC(=O)NC(C)(C)C)(c3ccccc3)CC2)nn(-c2ccc(Cl)cc2Cl)c1-c1ccc(Cl)cc1 |  | 20 | 425 | < 1 | 2.4 |  | 88 | > 90 |  | 10.3 | 386 | BLD | 12.4 | 0.032 | 3.72 |  | 
Cc1c(C(=O)N2CCC(NC(=O)OC(C)(C)C)(c3ccccc3)CC2)nn(-c2ccc(Cl)cc2Cl)c1-c1ccc(Cl)cc1 |  |  | 49.9 | < 1 | 20.2 |  | 88 | > 90 |  |  |  |  |  |  |  |  | 
Cc1c(C(=O)NC2CCN(C(=O)NC(C)(C)C)CC2)nn(-c2ccc(Cl)cc2Cl)c1-c1ccc(Cl)cc1 | 14.7 | 3.35 | 228 | < 1 | 78 |  |  | 71 |  | 28 | 67.4 |  | 25.5 | 0.379 | 5.08 | 4.46 | 0.16
